These results are taken from ChEMBL document CHEMBL2321744 (J Med Chem, 2013).

Data set [1] concerns the target T1, Phospholipase D2 (Homo sapiens, UniProt O14939). Nature of the data set: Inhibition of GFP-tagged PLD2 in human HEK293 cells assessed as deuterated 1-butanol incorporation pretreated for 5 mins prior to substrate addition measured after 30 mins by mass spectrometry.
Another data set concerns the target T2, Phospholipase D1 (Homo sapiens, UniProt Q13393).
T2 sequence (Q13393 whole entry): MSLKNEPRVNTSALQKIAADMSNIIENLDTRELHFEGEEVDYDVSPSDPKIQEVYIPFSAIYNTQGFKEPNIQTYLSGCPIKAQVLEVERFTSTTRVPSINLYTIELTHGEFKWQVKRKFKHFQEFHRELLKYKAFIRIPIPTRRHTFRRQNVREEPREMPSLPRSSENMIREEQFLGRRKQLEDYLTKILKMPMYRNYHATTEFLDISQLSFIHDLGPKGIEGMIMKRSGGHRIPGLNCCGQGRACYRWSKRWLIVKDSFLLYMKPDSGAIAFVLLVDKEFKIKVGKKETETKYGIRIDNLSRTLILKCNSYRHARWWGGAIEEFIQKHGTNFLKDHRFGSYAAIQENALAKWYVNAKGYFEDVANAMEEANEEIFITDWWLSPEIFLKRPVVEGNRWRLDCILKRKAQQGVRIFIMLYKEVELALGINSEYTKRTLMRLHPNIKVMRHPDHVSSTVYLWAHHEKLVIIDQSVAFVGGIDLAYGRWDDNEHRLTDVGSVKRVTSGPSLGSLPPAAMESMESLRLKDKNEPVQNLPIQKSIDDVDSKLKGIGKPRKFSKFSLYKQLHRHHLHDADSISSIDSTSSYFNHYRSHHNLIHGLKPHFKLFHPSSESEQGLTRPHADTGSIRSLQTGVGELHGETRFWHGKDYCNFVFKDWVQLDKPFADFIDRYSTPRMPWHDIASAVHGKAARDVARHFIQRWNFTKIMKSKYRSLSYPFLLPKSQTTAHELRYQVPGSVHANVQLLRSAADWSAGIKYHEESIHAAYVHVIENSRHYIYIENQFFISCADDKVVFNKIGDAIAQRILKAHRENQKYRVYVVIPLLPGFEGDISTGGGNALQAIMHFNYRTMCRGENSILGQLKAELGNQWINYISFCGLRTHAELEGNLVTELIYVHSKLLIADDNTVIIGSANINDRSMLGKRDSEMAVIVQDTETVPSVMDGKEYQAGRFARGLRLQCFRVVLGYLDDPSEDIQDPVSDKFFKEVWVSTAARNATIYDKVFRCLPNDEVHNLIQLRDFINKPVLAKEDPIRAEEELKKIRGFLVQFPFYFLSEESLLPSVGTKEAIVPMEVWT
Nature of the data set: Inhibition of PLD1 in human Calu-1 cells assessed as deuterated 1-butanol incorporation pretreated for 5 mins prior to substrate addition measured after 30 mins by mass spectrometry.

The next data set has as its system U-87 MG. Nature of the data set: Increase in caspase 3/7 activation in human U87MG cells after 6 to 72 hrs under serum free conditions. Conditions: U-87MG ATCC. The data set is classed as functional, cell-based.
A short description of data set [2]: Cytotoxicity against human U87MG cells assessed as cell viability up to 10 uM by WST-1 assay in presence of 10% FBS relative to control. The data set is classed as cell-based. Particulars: u-87mg atcc. The method, boiled down: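 U87-MG cells in 10% FBS were exposed to compound at concentrations up to 10 μM. Viability was compared with DMSO vehicle.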
Data set [3] is described as follows: Solubility of the compound in PBS buffer. The data set is classed as physicochemical.
The next data set has as its target hERG (KCNH2) (Homo sapiens, UniProt Q12809). Description: Inhibition of human ERG at 10 uM by radioligand binding assay.
Data set [4] is described as follows: Stability of the compound in PBS buffer up to 48 hrs. The data set is classed as physicochemical.
Data set [5] deals with T1, Phospholipase D2. Particulars: U-87MG ATCC.
A short description of data set [6]: in vivo. Conditions: black6 (printed 'balck6'), mouse, lung, ip, 10 mg/kg.
Data set [7] can be described thus: in vivo. Particulars: black6 (printed 'balck6'), mouse, brain, ip, 10 mg/kg.

Activity calls are given as the source filed them. The calls are words filed in the database; no cut-off is given here.

T1 sequence (O14939 whole entry): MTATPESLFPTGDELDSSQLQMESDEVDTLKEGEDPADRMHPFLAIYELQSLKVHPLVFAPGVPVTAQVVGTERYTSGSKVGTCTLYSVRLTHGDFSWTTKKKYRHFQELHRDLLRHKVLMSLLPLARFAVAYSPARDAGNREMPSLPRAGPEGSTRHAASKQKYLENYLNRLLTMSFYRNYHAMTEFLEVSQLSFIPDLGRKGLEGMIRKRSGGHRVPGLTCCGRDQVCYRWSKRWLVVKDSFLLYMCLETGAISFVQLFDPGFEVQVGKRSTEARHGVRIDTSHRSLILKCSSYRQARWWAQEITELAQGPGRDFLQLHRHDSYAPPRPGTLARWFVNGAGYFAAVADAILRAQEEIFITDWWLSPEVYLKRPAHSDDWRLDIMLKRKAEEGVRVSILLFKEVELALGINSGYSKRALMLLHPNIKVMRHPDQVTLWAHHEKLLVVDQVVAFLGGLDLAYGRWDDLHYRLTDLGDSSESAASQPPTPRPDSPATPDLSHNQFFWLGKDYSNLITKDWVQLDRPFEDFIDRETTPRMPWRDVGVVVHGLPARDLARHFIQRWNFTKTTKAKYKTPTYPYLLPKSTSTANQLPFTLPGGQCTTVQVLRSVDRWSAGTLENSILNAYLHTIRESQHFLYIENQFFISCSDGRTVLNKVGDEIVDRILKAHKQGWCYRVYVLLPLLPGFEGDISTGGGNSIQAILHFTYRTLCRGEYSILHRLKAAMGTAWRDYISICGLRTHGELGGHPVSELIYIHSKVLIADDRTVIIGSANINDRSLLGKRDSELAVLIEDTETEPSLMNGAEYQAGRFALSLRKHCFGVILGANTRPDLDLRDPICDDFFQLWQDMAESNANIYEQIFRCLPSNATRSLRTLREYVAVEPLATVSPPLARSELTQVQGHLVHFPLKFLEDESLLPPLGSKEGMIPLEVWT
hERG (KCNH2), sequence (Q12809 whole entry): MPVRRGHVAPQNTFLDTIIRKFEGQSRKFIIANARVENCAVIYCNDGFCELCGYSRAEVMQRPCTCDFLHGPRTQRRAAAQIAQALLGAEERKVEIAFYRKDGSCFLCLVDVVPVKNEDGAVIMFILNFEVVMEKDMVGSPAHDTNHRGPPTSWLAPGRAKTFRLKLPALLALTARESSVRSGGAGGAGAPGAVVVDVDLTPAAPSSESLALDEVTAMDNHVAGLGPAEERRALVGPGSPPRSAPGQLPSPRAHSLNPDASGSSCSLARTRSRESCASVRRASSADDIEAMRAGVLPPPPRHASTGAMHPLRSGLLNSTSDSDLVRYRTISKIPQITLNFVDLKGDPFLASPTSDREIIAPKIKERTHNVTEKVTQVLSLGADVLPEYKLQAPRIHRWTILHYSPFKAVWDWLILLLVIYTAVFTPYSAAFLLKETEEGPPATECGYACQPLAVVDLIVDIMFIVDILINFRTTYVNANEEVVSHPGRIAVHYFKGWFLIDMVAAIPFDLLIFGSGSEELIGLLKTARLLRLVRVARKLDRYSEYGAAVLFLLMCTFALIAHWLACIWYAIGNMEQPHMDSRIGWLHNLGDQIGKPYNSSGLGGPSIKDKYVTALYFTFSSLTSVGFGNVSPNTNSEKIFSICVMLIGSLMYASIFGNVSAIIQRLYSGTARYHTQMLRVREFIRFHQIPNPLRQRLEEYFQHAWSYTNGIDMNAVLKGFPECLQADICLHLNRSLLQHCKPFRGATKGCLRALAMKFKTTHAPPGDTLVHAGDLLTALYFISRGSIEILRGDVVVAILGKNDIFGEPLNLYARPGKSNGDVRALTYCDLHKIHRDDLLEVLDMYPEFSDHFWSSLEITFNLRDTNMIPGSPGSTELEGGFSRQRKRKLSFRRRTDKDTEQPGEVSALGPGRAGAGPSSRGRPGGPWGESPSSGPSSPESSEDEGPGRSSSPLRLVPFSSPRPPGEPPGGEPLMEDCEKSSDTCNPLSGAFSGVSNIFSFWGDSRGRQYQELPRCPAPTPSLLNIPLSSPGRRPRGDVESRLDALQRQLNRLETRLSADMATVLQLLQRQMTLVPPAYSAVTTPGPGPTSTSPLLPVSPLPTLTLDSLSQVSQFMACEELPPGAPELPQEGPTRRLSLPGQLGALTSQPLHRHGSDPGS

As for `C[C@H](CN1CCC2(CC1)C(=O)NCN2c1cccc(F)c1)NC(=O)c1ccc(F)c(F)c1`, the IC50 at Phospholipase D2 [1] is 3450 nM; on Phospholipase D1 it was 1400 nM.

Take `C[C@H](CN1CCC2(CC1)C(=O)NCN2c1cccc(F)c1)NC(=O)c1ccc(F)cc1`: the IC50 turned out to be 1060 nM on Phospholipase D2 [1] and 760 nM at Phospholipase D1.

For the compound `O=C(NCCN1CCC2(CC1)C(=O)NCN2c1cccc(F)c1)c1ccc(F)cc1`, the IC50 at Phospholipase D2 [1] stood at 350 nM.

`O=C(NCCN1CCC2(CC1)C(=O)NCN2c1cccc(F)c1)c1ccc(Br)cc1`: the IC50 on Phospholipase D2 [1] turned out to be 200 nM; on Phospholipase D1 it was 1540 nM.

`C[C@@H](CN1CCC2(CC1)C(=O)NCN2c1cccc(F)c1)NC(=O)c1ccc(F)cc1`: the IC50 at Phospholipase D2 [1] was found to be 35 nM; on Phospholipase D1, 20 nM.

`C[C@H](CN1CCC2(CC1)C(=O)NCN2c1cccc(F)c1)NC(=O)c1ccc(Br)cc1`: the IC50 on Phospholipase D2 [1] amounted to 800 nM.

Regarding `Cc1cccc(N2CNC(=O)C23CCN(C[C@H](C)NC(=O)c2ccc(Br)cc2)CC3)c1`, in the data set with U-87 MG, the outcome was Active. In addition, in [2], the Activity entry is recorded as “Non-toxic”. The solubility entry in [3] was “soluble”. On hERG (KCNH2), this compound gave an inhibition at 10 µM above 50%. For the same compound, the Stability result in data set [4] is listed as “Stable”.

Regarding `C[C@@H](CN1CCC2(CC1)C(=O)NCN2c1cccc(F)c1)NC(=O)c1ccc(F)c(F)c1`, the IC50 on Phospholipase D2 [1] came out at 120 nM; on Phospholipase D1 it was 86 nM.

Turning to `O=C(NCCN1CCC2(CC1)C(=O)NCN2c1cccc(F)c1)c1ccc(F)c(F)c1`, the Activity result in data set [2] is reported as “Non-toxic”. Further, the solubility entry in data set [3] was “soluble”. The Stability entry in [4] is on record as “Stable”. Moreover, on Phospholipase D2 [5], the inhibition entry was “Dose-dependent effect”. In addition, the AUC at 6 h in the data set “in vivo [6]” was determined as 4.61 µM·h; in the data set “in vivo [7]” it was 0.08 µM·h.
